From PMC5795620 (Journal of medicinal chemistry, 2017)

Columns and labels:
[1] = Metabolic stability in swine brain homogenate; assay type: in vitro ADME; conditions: 10 μM, 0-60 min
[2] = nonhuman primate, systemic administration; cited from earlier work
EcoHIV-infected mice = test: Radial arm water maze in EcoHIV-infected mice; assay type: in vivo, mouse; conditions: control for visual or motor function; 1 mg/kg, ip, qod
Method in brief: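 Male C57BL/6J mice, 5 weeks old, randomized (n = 8/group) to drug or saline starting 1 day before ip EcoHIV (2 × 106 pg p24) or sham PBS inoculation. Dosing continued through 30-day infection and testing. From day 30 p.i., six-lane opaque-water RAWM with visual cues. After hidden-platform trials, latency to a visible platform measured in the same context.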

EcoHIV = EcoHIV viral load in spleen and brain by qPCR; assay type: in vivo, mouse; conditions: EcoHIV-infected mice, 1 mg/kg, ip, qod
[3] = Overt toxicity observation in mice during 14 treatment; assay type: in vivo, mouse; conditions: 1 mg/kg, ip, qod over infection period and testing
[4] = Metabolic stability in swine plasma; assay type: in vitro ADME; conditions: 60 min incubation in swine plasma
[5] = Metabolic stability in mouse plasma; assay type: in vitro ADME; conditions: representative chromatogram (Figure S1)

CC(C)OC(=O)[C@H](CCC(=O)C=[N+]=[N-])NC(=O)OC(OC(=O)C(C)(C)C)C(C)C (mixture of isomers) [Compound 13c, Isopropyl 6-Diazo-2-(((2-methyl-1-(pivaloyloxy)propoxy)-carbonyl)amino)-5-oxohexanoate]
Metabolic lability in swine brain homogenate (in words) [1]: readily biotransformed

CC(C)OC(=O)[C@H](CCC(=O)C=[N+]=[N-])NC(=O)OC(C)(C)OC(=O)C(C)(C)C [Compound 13e, Isopropyl 6-Diazo-5-oxo-2-((((2-(pivaloyloxy)propan-2-yl)-oxy)carbonyl)amino)hexanoate]
Metabolic lability in swine brain homogenate (in words) [1]: mostly stable

CC(C)OC(=O)[C@H](CCC(=O)C=[N+]=[N-])NC(=O)O[C@H](C)OC(=O)C(C)(C)C [Compound 13b, Isopropyl 6-Diazo-5-oxo-2-(((1-(pivaloyloxy)ethoxy)-carbonyl)amino)hexanoate]
Metabolic lability in swine brain homogenate (in words) [1]: moderately labile | Enhancement in the CSF-to-plasma ratio of 14 exposure relative to equimolar 14 [2]: about 10 fold

[N-]=[N+]=CC(=O)CC[C@H](N)C(=O)O [Compound 14, 6-diazo-5-oxo-L-norleucine]
RAWM escape latency to a visible platform (EcoHIV-infected mice): no effect | EcoHIV viral load in the brain (EcoHIV): no effect | EcoHIV viral load in the spleen (DNA copies) (EcoHIV; p = 0.022): slight increase | Overt signs of toxicity (diarrhea, weight loss) [3]: no mice exhibited overt signs of toxicity

CC(C)OC(=O)[C@H](CCC(=O)C=[N+]=[N-])NC(=O)OCOC(=O)C(C)(C)C [Compound 13a, Isopropyl 6-Diazo-5-oxo-2-((((pivaloyloxy)methoxy)-carbonyl)amino)hexanoate]
Stability in swine plasma (in words) [4]: labile

CC(C)OC(=O)[C@H](CCC(=O)C=[N+]=[N-])NC(=O)OC(OC(=O)C(C)(C)C)c1ccccc1 (some centres unmarked) [Compound 13d, Isopropyl 6-Diazo-5-oxo-2-(((phenyl(pivaloyloxy)methoxy)-carbonyl)amino)hexanoate]
Time to complete conversion to 14 in mouse plasma [5]: ≤ 10 min | Metabolic lability in swine brain homogenate (in words) [1]: readily biotransformed
